Activity calls are given as the source filed them. No cut-off for these calls is given here.
Legend:
[1] = tested on: MCF7; experiment: Cytotoxicity against human MCF7 cells assessed as reduction in cell viability incubated for 24 hrs by MTT assay; assay type: functional, cell-based; conditions: MCF7, 24 h
Method in brief: (§1)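 MTT viability: cells seeded at 1 × 10^4/well, grown 24 h, then exposed to a concentration range of compound for 24 h. MTT (5 mg/mL stock) added for 3 h, formazan dissolved in DMSO, absorbance read at 540 nm.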

[2] = tested on: HEK293; experiment: Cytotoxicity against human HEK293 cells assessed as reduction in cell viability incubated for 24 hrs by MTT assay; assay type: cell-based; conditions: HEK293, 24 h; method in brief: as §1
[3] = tested on: MDA-MB-231; experiment: Induction of cell cycle arrest in human MDA-MB-231 cells assessed as accumulation at G0/G1 phase at 2 uM incubated for 24 hrs by PI staining based flow cytometry analysis (reference value: 23.74 to 46.27 %); assay type: functional
[4] = tested on: MDA-MB-231; experiment: Induction of cell cycle arrest in human MDA-MB-231 cells assessed as accumulation at S phase at 2 uM incubated for 24 hrs by PI staining based flow cytometry analysis (reference value: 40.37 to 57.89 %); assay type: functional
[5] = tested on: MDA-MB-231; experiment: Induction of cell cycle arrest in human MDA-MB-231 cells assessed as accumulation at G2/M phase at 2 uM incubated for 24 hrs by PI staining based flow cytometry analysis (reference value: 4.35 to 19.56 %); assay type: functional
[6] = tested on: MDA-MB-231; experiment: Induction of cell cycle arrest in human MDA-MB-231 cells assessed as accumulation at G0/G1 phase at 4 uM incubated for 24 hrs by PI staining based flow cytometry analysis (reference value: 23.74 to 46.27 %); assay type: functional
[7] = tested on: MDA-MB-231; experiment: Induction of cell cycle arrest in human MDA-MB-231 cells assessed as accumulation at G2/M phase at 4 uM incubated for 24 hrs by PI staining based flow cytometry analysis (reference value: 4.35 to 19.56 %); assay type: functional
[8] = tested on: MDA-MB-231; experiment: Induction of cell cycle arrest in human MDA-MB-231 cells assessed as accumulation at G0/G1 phase at 6 uM incubated for 24 hrs by PI staining based flow cytometry analysis (reference value: 23.74 to 46.27 %); assay type: functional
[9] = tested on: MDA-MB-231; experiment: Induction of cell cycle arrest in human MDA-MB-231 cells assessed as accumulation at S phase at 6 uM incubated for 24 hrs by PI staining based flow cytometry analysis (reference value: 40.37 to 57.89 %); assay type: functional
[10] = tested on: MDA-MB-231; experiment: Induction of cell cycle arrest in human MDA-MB-231 cells assessed as accumulation at G2/M phase at 6 uM incubated for 24 hrs by PI staining based flow cytometry analysis (reference value: 4.35 to 19.56 %); assay type: functional
[11] = tested on: MDA-MB-231; experiment: Induction of apoptosis in human MDA-MB-231 cells assessed as viable cells at 2 uM incubated for 24 hrs by annexin-V-FITC and PI staining based flow cytometry analysis (reference value: 95.27 to 97.16 %); assay type: functional; conditions: read-out: Activity
[12] = tested on: MDA-MB-231; experiment: Induction of apoptosis in human MDA-MB-231 cells assessed as early apoptotic cells at 2 uM incubated for 24 hrs by annexin-V-FITC and PI staining based flow cytometry analysis (reference value: 0.28 to 4.68 %); assay type: functional
Method in brief: (§2)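 MDA-MB-231 cells (1 × 10^6) grown 24 h in six-well plates, then treated for 24 h. Cells trypsinized, PBS-washed and stained with Annexin V-FITC/PI in binding buffer for 10 min in the dark at room temperature. Early/late apoptotic fractions quantified by flow cytometry.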

[13] = tested on: MDA-MB-231; experiment: Induction of apoptosis in human MDA-MB-231 cells assessed as late apoptotic cells at 2 uM incubated for 24 hrs by annexin-V-FITC and PI staining based flow cytometry analysis (reference value: 0.28 to 0.84 %); assay type: functional
[14] = tested on: MDA-MB-231; experiment: Induction of apoptosis in human MDA-MB-231 cells assessed as necrotic cells at 2 uM incubated for 24 hrs by annexin-V-FITC and PI staining based flow cytometry analysis (reference value: 0.01 to 0.8 %); assay type: functional
[15] = tested on: MDA-MB-231; experiment: Induction of apoptosis in human MDA-MB-231 cells assessed as late apoptotic cells at 4 uM incubated for 24 hrs by annexin-V-FITC and PI staining based flow cytometry analysis (reference value: 0.28 to 0.84 %); assay type: functional
[16] = tested on: MDA-MB-231; experiment: Induction of apoptosis in human MDA-MB-231 cells assessed as necrotic cells at 4 uM incubated for 24 hrs by annexin-V-FITC and PI staining based flow cytometry analysis (reference value: 0.01 to 0.8 %); assay type: functional
[17] = tested on: MDA-MB-231; experiment: Induction of apoptosis in human MDA-MB-231 cells assessed as viable cells at 6 uM incubated for 24 hrs by annexin-V-FITC and PI staining based flow cytometry analysis (reference value: 95.27 to 97.16 %); assay type: functional; conditions: read-out: Activity
[18] = tested on: MDA-MB-231; experiment: Induction of apoptosis in human MDA-MB-231 cells assessed as early apoptotic cells at 6 uM incubated for 24 hrs by annexin-V-FITC and PI staining based flow cytometry analysis (reference value: 0.28 to 4.68 %); assay type: functional; method in brief: as §2
[19] = tested on: MDA-MB-231; experiment: Induction of apoptosis in human MDA-MB-231 cells assessed as late apoptotic cells at 6 uM incubated for 24 hrs by annexin-V-FITC and PI staining based flow cytometry analysis (reference value: 0.28 to 0.84 %); assay type: functional
[20] = tested on: MDA-MB-231; experiment: Induction of apoptosis in human MDA-MB-231 cells assessed as necrotic cells at 6 uM incubated for 24 hrs by annexin-V-FITC and PI staining based flow cytometry analysis (reference value: 0.01 to 0.8 %); assay type: functional
[21] = tested on: MDA-MB-231; experiment: Induction of ROS production in human MDA-MB-231 cells at 2 to 6 uM incubated for 24 hrs by DCFH-DA staining based flow cytometry analysis; assay type: functional, cell-based; conditions: dose 2-6 µM
Method in brief: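 MDA-MB-231 cells (1 × 10^6) seeded in 6-well plates for 24 h, then treated at several concentrations for 24 h. Cells trypsinized, fixed in cold methanol, stained with 30 µg/mL DCFH-DA for 30 min in the dark at room temperature, and analysed by flow cytometry.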

[22] = tested on: MDA-MB-231; experiment: Cytotoxicity against human MDA-MB-231 cells assessed as reduction in cell viability at 2 to 6 uM incubated for 24 hrs in presence of NAC by MTT assay; assay type: functional, cell-based; conditions: dose 2-6 µM
Method in brief: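 MDA-MB-231 cells pretreated 2 h with 10 mM N-acetylcysteine, then exposed to compound for 24 h. Viability by MTT (3 h), formazan in DMSO, absorbance at 540 nm. Three independent experiments, mean ± S.E.M.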

[23] = tested on: MDA-MB-231; experiment: Induction of autophagy in human MDA-MB-231 cells at 2 to 4 uM incubated for 24 hrs by MDC staining based fluorescence microscopic analysis; assay type: functional, cell-based; conditions: dose 2-4 µM
Method in brief: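 Autophagic vacuoles detected in MDA-MB-231 cells (1 × 10^6) seeded on cover slips for 24 h, then treated 24 h. Cells PBS-washed, stained with 0.05 mM monodansylcadaverine for 30 min in dark at room temperature, washed, and examined by fluorescence microscopy.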

[24] = biological target: Tubulin (Homo sapiens) (UniProt P68371+Q9H4B7+P0DPH7+P68366+Q13509+Q71U36+P04350+Q3ZCM7+P07437+P68363+Q9BQE3+Q6PEY2+Q13885+Q9BVA1+Q9BUF5); experiment: Induction of tubulin polymerization (unknown origin) at 10 uM incubated for 1 hr by spectrometric analysis; assay type: protein-complex assay

| SMILES | IC50 [1] | IC50 [2] | Activity [3] | Activity [4] | Activity [5] | Activity [6] | Activity [7] | Activity [8] | Activity [9] | Activity [10] | viability at 2 µM [11] | Activity [12] | Activity [13] | Activity [14] | Activity [15] | Activity [16] | viability at 6 µM [17] | Activity [18] | Activity [19] | Activity [20] | other results |
| --- | --- | --- | --- | --- | --- | --- | --- | --- | --- | --- | --- | --- | --- | --- | --- | --- | --- | --- | --- | --- | --- |
| COc1ccc2c(c1)c(Cc1ccc(OC(C)CN(C)C)cc1)c(-c1cc(OC)c(OC)c(OC)c1)n2Cc1ccc(OC(C)CN(C)C)cc1 (stereo unspecified) | 7.06 µM | 21.8 µM | 46.32% | 40.83% | 12.85% | 46.54% | 9.55% | 49.36% | 42.27% | 8.37% | 72.5% | 17.38% | 3.43% | 3.43% | 15.18% | 3.55% | 45.8% | 20.52% | 26.15% | 7.58% | Activity [21]: Active; Activity [22]: inactive; Activity [23]: Active; Activity [24]: Active |
| CCN(CC)CCOc1ccc(Cc2c(-c3cc(OC)c(OC)c(OC)c3)n(Cc3ccc(OCCN(CC)CC)cc3)c3ccc(OC)cc23)cc1 | 6.36 µM | 25.4 µM | 51.72% | 38.21% | 10.07% | 53.87% | 8.09% | 57.6% | 36.56% | 5.84% | 88.2% | 9.52% | 2.94% | 4.3% | 14.66% | 3.29% | 69.7% | 14.01% | 14.25% | 2.09% | Activity [21]: Active; Activity [22]: inactive; Activity [23]: Active; Activity [24]: Active |
| COc1ccc2c(c1)c(Cc1ccc(OCCN3CCCCC3)cc1)c(-c1cc(OC)c(OC)c(OC)c1)n2Cc1ccc(OCCN2CCCCC2)cc1 | 6.48 µM | 30.5 µM | 53.25% | 34.3% | 12.45% | 55.16% | 15.43% | 59.19% | 29.41% | 8.91% | 81.5% | 12.28% | 4.26% | 2.01% | 26.25% | 1.69% | 44.6% | 17.19% | 37.67% | 0.55% | Activity [21]: Active; Activity [22]: inactive; Activity [23]: Active; Activity [24]: Active |
| COc1ccc2c(c1)c(Cc1ccc(OCCN(C)C)cc1)c(-c1cc(OC)c(OC)c(OC)c1)n2Cc1ccc(OCCN(C)C)cc1 | 4.48 µM | 24.5 µM | 60.43% | 38.78% | 0.79% | 61.13% | 0.22% | 64.37% | 35.63% | 0% | 80.7% | 11.63% | 5.32% | 2.34% | 20.05% | 3.44% | 36.2% | 39.6% | 15.1% | 9.08% | Activity [21]: Active; Activity [22]: inactive; Activity [23]: Active; Activity [24]: Active |
